Data reported in ChEMBL document CHEMBL2040758, “Synthesis and antitumor activity of novel quinazoline derivatives containing thiosemicarbazide moiety” (Eur J Med Chem, 2012).

Columns and labels:
Type in all cases: functional, cell-based
[1] = Cytotoxicity against human CNE2 cells after 72 hrs by MTT assay; details: CNE-2, 72 h
In short: (§1)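 Log-phase cells: KB, CNE2, MGC-803 and GLC-82 grown in RPMI 1640 + 10% fetal calf serum; MCF-7 in DMEM + 10% fetal calf serum. Seeded at 1.5×10⁴ cells/mL (KB), 2.0×10⁴ (CNE2, MGC-803, GLC-82) or 2.5×10⁴ (MCF-7), 37 °C, 5% CO₂, 24 h. Compound exposure 72 h, 37 °C. MTT (5 mg/mL saline stock) 3 h. A570, reference 655 nm. IC₅₀ versus untreated control, ≥3 experiments.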

KB = experiment: Cytotoxicity against human KB cells after 72 hrs by MTT assay; in short: as §1
MCF7 = experiment: Cytotoxicity against human MCF7 cells after 72 hrs by MTT assay; details: MCF7, 72 h; in short: as §1
[2] = Cytotoxicity against human GLC82 cells after 72 hrs by MTT assay; details: GLC82, 72 h; in short: as §1
MGC-803 = experiment: Cytotoxicity against human MGC803 cells after 72 hrs by MTT assay; details: MGC-803, 72 h; in short: as §1

Row | SMILES | IC50 [1] [µM] | IC50 (KB) [µM] | IC50 (MCF7) [µM] | IC50 [2] [µM] | IC50 (MGC-803) [µM]
1 | COc1cc2ncnc(NNC(=S)NC(=O)c3ccc(Cl)cc3)c2cc1OC | 7.53 | 4.59 | 8.94 | 9.62 | 3.71
2 | COc1cc2ncnc(NNC(=S)NC(=O)c3ccccc3OC)c2cc1OC | 8.41 | 3.85 | 8.8 | 16 | 1.59
3 | COc1cc2ncnc(NNC(=S)NC(=O)c3ccccc3C)c2cc1OC | 10.5 | 11.4 | 19.3 | 21.5 | 11.1
4 | COc1cc2ncnc(NNC(=S)NC(=O)c3ccc(C)cc3)c2cc1OC | 33.3 | 24.2 | 22.3 | 29.9 | 19.7
5 | O=C(NC(=S)NNc1ncnc2ccccc12)c1ccccc1 | 1.49 | 2.33 | 5.96 | 8.37 | 6.99
6 | O=C(NC(=S)NNc1ncnc2ccccc12)c1ccccc1Cl | 6.09 | 7.71 | 10.5 | 10.8 | 9.14
7 | O=C(NC(=S)NNc1ncnc2ccccc12)c1cccc(Cl)c1 | 2.92 | 4.74 | 3.54 | 3.24 | 4.54
8 | O=C(NC(=S)NNc1ncnc2ccccc12)c1ccc(Cl)cc1 | 1.53 | 3.94 | 5.96 | 6.68 | 1.86
9 | O=C(NC(=S)NNc1ncnc2ccccc12)c1ccccc1F | 4.61 | 2.51 | 5.02 | 6.46 | 5.01
10 | O=C(NC(=S)NNc1ncnc2ccccc12)c1ccc(F)cc1 | 2.84 | 1.87 | 4.59 | 6.07 | 3.6
11 | O=C(NC(=S)NNc1ncnc2ccccc12)c1ccc(C(F)(F)F)cc1 | 22.5 | 7.92 | 8.05 | 12.2 | 10.6
12 | COc1ccccc1C(=O)NC(=S)NNc1ncnc2ccccc12 | 15.7 | > 50 | 8.7 | 9.5 | 14.3
13 | Cc1ccccc1C(=O)NC(=S)NNc1ncnc2ccccc12 | 5.46 | 2.77 | 16.5 | 13.2 | 4.24
14 | Cc1ccc(C(=O)NC(=S)NNc2ncnc3ccccc23)cc1 | 17.2 | 10.1 | 7.82 | 11.2 | 3.76
15 | COc1cc2ncnc(NNC(=S)NC(=O)c3ccccc3)c2cc1OC | 8.18 | 3.77 | 6.99 | 6.55 | 3.05
16 | COc1cc2ncnc(NNC(=S)NC(=O)c3ccccc3Cl)c2cc1OC | 9.67 | 3.56 | 23.1 | 10 | 6.44
17 | COc1cc2ncnc(NNC(=S)NC(=O)c3cccc(Cl)c3)c2cc1OC | 7.46 | 4.83 | 11.5 | 8.37 | 4.06
18 | COc1cc2ncnc(NNC(=S)NC(=O)c3ccccc3F)c2cc1OC | 12.7 | 4.07 | 8.5 | 8.64 | 2.39
19 | COc1cc2ncnc(NNC(=S)NC(=O)c3ccc(F)cc3)c2cc1OC | 16.1 | 4.53 | 25.8 | 15.3 | 8.3
20 | COc1cc2ncnc(NNC(=S)NC(=O)c3ccc(C(F)(F)F)cc3)c2cc1OC | 16.5 | 8.84 | 16.8 | 16.5 | 9.28
21 | O=c1[nH]cc(F)c(=O)[nH]1 [FLUOROURACIL] | 15.1 | 8.28 | 14.2 | 17.4 | 18.5
